# From PubChem
# Sampled rows, rich in hits. Any-hit rate of the full collection: about 1.5%.
# ERp5 inh – inhibitors of ERp5-driven insulin aggregation, primary screen, biochemical, turbidity, absorbance 650 nm, single point. Protein disulfide-isomerase A6 (Homo sapiens), Q15084. 90 min. inhibition, % at 9.99 µM. 350,000 compounds, 0.05% hits. AID 651711, 2012;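 active means mean replicate inhibition above about 25%, with every replicate also reaching it, limit read from the data, passing the limit was not always enough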
# SIRT5 inh – SIRT5 desuccinylase inhibitors, primary screen, biochemical, fluorescence imaging, single point, set 5; NAD-dependent protein deacylase sirtuin-5, mitochondrial (Homo sapiens), Q9NXA8; Purified SirT5, succinyl-peptide AMC, trypsin-coupled fluorescence; inhibition, % at 15 µM; 330,000 compounds, 1.1% hits; in the data active means inhibition above about 15%
# PDI inh – inhibitors of human PDI, primary screen, biochemical, turbidity, single point, plate reader; Protein disulfide-isomerase (Homo sapiens), P07237; PDI insulin aggregation turbidity, A650, 90 min; inhibition, % at 10 µM; 350,000 compounds, 0.052% hits;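 active means mean inhibition across replicates of 30% or more, whatever share of single replicates reach that level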
# Target sequence (P07237 whole entry, looked up): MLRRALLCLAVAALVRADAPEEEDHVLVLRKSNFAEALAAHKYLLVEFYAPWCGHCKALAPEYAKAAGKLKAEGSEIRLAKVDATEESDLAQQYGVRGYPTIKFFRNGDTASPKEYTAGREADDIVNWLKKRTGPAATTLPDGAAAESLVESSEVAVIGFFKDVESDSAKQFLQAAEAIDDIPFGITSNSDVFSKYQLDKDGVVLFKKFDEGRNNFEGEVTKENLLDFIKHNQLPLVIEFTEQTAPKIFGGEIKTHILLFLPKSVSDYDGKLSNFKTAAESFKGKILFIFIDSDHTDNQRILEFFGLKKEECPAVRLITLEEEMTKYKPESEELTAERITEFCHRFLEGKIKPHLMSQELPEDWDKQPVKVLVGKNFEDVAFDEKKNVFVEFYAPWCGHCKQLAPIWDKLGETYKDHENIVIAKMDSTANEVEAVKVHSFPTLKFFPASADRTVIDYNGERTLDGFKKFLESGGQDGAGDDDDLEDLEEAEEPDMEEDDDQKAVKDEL
# S100A4 MyoIIA – inhibitors of S100A4-myosin IIA peptide binding, primary screen, biochemical, fluorescence polarization, TAMRA-MyoIIA peptide; inhibition, % at 10.7 µM; 360,000 compounds, 0.14% hits;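 active means mean inhibition of at least 70% across replicates, with every replicate also reaching that level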
# Target sequence (P26447 whole entry, looked up): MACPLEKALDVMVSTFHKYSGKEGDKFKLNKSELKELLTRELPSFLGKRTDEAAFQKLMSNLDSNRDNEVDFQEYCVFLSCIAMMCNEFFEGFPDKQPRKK
#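 Material: S100A4 monomer protein | Medium: HEPES pH 7.2 with CaCl2, KCl, NaCl, DTT, Triton | Reagent: Labelled myosin peptide probe, 5 nM | Doses: One dose per compound | Times: 5 min incubation before reading | Benchmarks: Neutral control DMSO, positive control TFP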
# INS-1E GSIS act – GLuc luminescence reporter in INS-1E cells, primary screen for activators of glucose-dependent secretion of insulin | 370,000 compounds, 0.61% hits | activation, % at 16.6 µM | AID 743287, 2014 | INS-1E GLuc reporter insulin secretion, 2-3 h;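 active means lowest replicate activation of at least 40%, so every replicate reaches that level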
# Hits are given with their value; n = inactive; x = not tested or not shown; ! = a repeat was not active.
SMILES,ERp5 inh,SIRT5 inh,PDI inh,S100A4 MyoIIA,INS-1E GSIS act
CS(=O)(=O)Nc1ccc2c(c1)[C@H]1C[C@H](CC(=O)NCc3cccnc3)O[C@@H](CO)[C@H]1O2,n,n,x,n,n
C[C@H](CO)N1C[C@H](C)[C@H](CN(C)S(=O)(=O)c2ccccc2)Oc2ccc(NC(=O)Nc3ccc4c(c3)OCO4)cc2CC1=O,n,16,x,n,n
COc1ccccc1S(=O)(=O)N(C)C[C@H]1Oc2cc(C#CCC(C)C)ccc2S(=O)(=O)N([C@H](C)CO)C[C@@H]1C,n,30,x,n,n
COCCNC(=O)CCCn1c(=O)c2cc(OC)c(OC)cc2n(CC(=O)Nc2ccccc2OC)c1=O,n,n,n,n,n
COc1ccccc1S(=O)(=O)N(C)C[C@H]1OCc2ccccc2-c2c(n(C)c3ccccc23)C(=O)N([C@H](C)CO)C[C@@H]1C,n,15,x,n,n
COCCNC(=O)C[C@@H]1CC[C@H]2[C@@H](COC[C@H](O)CN2Cc2cccc(-c3ccncc3)c2)O1,n,n,x,90,n
COc1ccc(N2CCN(C(c3cccs3)C(C)NC(=O)C(=O)N3CCOCC3)CC2)cc1 (stereo not drawn),n,n,n,n,79
C[C@H](CO)N1C[C@H](C)[C@@H](CN(C)CC2CCCCC2)Oc2ccc(NC(=O)c3ccncc3)cc2C1=O,n,n,x,n,n
Cc1ccc([C@H]2N[C@]3(CCCN(Cc4ccc(Cl)cc4)C3=O)[C@H]3C(=O)N(C)C(=O)[C@@H]23)cc1,26.0,n,n,n,x
C[C@H]1CN(C)C(=O)Cc2cc(N(C)C)ccc2O[C@H]1CN(C)S(C)(=O)=O,x,x,x,x,n
CCCCCCOc1ccc(N2C(=O)CC(N3CCN(CCN=CC4C(=O)CC(C)(C)CC4=O)CC3)C2=O)cc1 (stereo not drawn),n,112,n,n,n
O=C(C[C@H]1CC[C@@H]2[C@H](COC[C@H](O)CN2Cc2ccc3c(c2)OCO3)O1)N1CCOCC1,n,n,x,n,n
c1coc(-c2nnc(-c3ccco3)nn2)c1,n,18,n,n,n
C=C(CN(C)C)C(=O)c1cc(C)ccc1C,n,n,n,n,90
COc1ccc(/C=N/n2c(-c3ccco3)nc3ccccc3c2=O)cc1,n,n,n,n,n
C[C@H](CO)N1C[C@H](C)[C@H](CN(C)S(=O)(=O)c2ccc(Cl)cc2)OCc2cnnn2CCCC1=O,n,15!,n,n,n
CC(=O)Nc1cccc2c1O[C@H](CN(C)C(=O)NC(C)C)[C@H](C)CN(C)C2=O,x,x,x,x,n
S=c1nc2[nH]c3ccccc3c2n[nH]1,n,n,n,n,n
C[C@H]1CN([C@@H](C)CO)C(=O)Cc2cc(NC(=O)c3ccncc3)ccc2O[C@@H]1CN(C)CC1CCCCC1,n,n,x,n,n
CCCCCCOc1ccc(N2C(=O)CC(N3CCN(CCN=CC4=C(O)CC(C)(C)CC4=O)CC3)C2=O)cc1 (stereo not drawn),n,n,n,n,n
O=C(c1ccc2c(c1)OCO2)N1CC(=O)N2[C@H](C1)[C@@H](c1ccc(C#CCC3CCCC3)cc1)[C@@H]2CO,n,18,x,n,n
COc1ccc(C(=O)NNC(=O)c2ccccn2)cc1,n,n,n,n,n
CNC(=O)c1nnsc1S(=O)c1ccc(Cl)cc1 (stereo not drawn),n,n,n,n,n
CCNC(=O)c1cc2c(c(-c3cccc(-c4cccc(F)c4)c3)n1)[C@H](CCO)N([S@@](=O)C(C)(C)C)C2,n,n,x,n,n
CCCNC(=O)C[C@H]1C[C@@H]2c3cc(NC(=O)CC4CC4)ccc3O[C@@H]2[C@@H](CO)O1,62,n,x,n,n
SMILES,ERp5 inh,SIRT5 inh,PDI inh,S100A4 MyoIIA,INS-1E GSIS act
O=c1c2ccccc2nc(-c2ccco2)n1/N=C/c1ccccc1O,x,x,n,x,69
CCCNC(=O)N1[C@H](C#N)[C@H](c2ccccc2-c2cccc(C)c2)[C@@H]1CO,n,n,x,n,n
CCOc1ccc(C(=O)NCC(=O)OCCCC(=O)c2ccc(F)cc2)cc1OCC,n,n,n,n,45
CO[C@H]1CN(C)C(=O)c2cc(NC(=O)c3ccccc3F)ccc2OC[C@H](C)NC[C@H]1C,n,n,x,n,n
CCn1nnnc1NCc1ccc(OCc2c(F)cccc2Cl)c(OC)c1,n,n,n,n,43
COc1cccc2sc(N(CCCN(C)C)C(=O)c3ccc(S(=O)(=O)N4CCc5ccccc5C4)cc3)nc12,n,n,n,n,n
COc1ccc(-c2cnnn2-c2ccc(N)cc2)cc1OC,x,x,n,x,53
Cc1cc(SCC(=O)NCCN2C(=O)CSC2=O)nc2c(C)cccc12,x,x,n,x,46
COc1ccc(C#Cc2ccc([C@@H]3[C@@H](CO)N4CCCCN(Cc5ccccc5F)C[C@@H]34)cc2)cc1,n,n,x,n,95
O=C(C[C@@H]1CC[C@H](NC(=O)C2CCC2)[C@@H](CO)O1)NC1CCC1,n,n,x,n,n
COc1ccc(-c2ccc(SCC(=O)c3cccs3)nn2)cc1,n,n,n,n,n
COc1cc(C2C(C(C)=O)=C(O)C(=O)N2CCc2c[nH]c3ccccc23)ccc1O (stereo not drawn),x,x,41,x,x
O=C(C1CCOCC1)N1CC2(C1)[C@@H](c1ccccc1)[C@H](CO)N2Cc1ccc(Cl)cc1,n,n,x,n,n
CCNc1ccc(C(=O)N/N=C/c2c(C)nn(-c3ccccc3)c2N2CCCC2)cc1[N+](=O)[O-],n,n,n,n,46
C[C@@H]1CN([C@@H](C)CO)C(=O)CCCn2nncc2CO[C@H]1CN(C)S(=O)(=O)c1ccc(Oc2ccccc2)cc1,n,n,n,n,n
CCOC(=O)C1=C(COC(=O)/C=C/c2ccc(Cl)cc2)NC(=O)NC1C (stereo not drawn),n,n,n,n,n
Cc1ccc(S(=O)(=O)N[C@H]2CC[C@@H](CCNC(=O)C3CCC3)O[C@H]2CO)cc1,n,n,x,n,n
C[C@H](O)C#Cc1ccc2c(c1)O[C@@H](CN(C)Cc1ccc(-c3ccccc3)cc1)[C@H](C)CN([C@H](C)CO)S2(=O)=O,n,28,x,n,n
